Only some compounds are listed: those with a hit (about 1.5% of all), similar ones and a draw of the others.
TPT1 inh: Candida albicans TPT1 enzyme inhibitors, primary screen, biochemical, fluorescence polarization; 300,000 compounds, 0.81% hits; inhibition, % at 5 µM; AID 1962, 2009; recombinant caTPT1, FP RNA substrate dephosphorylation;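 active = inhibition above the mean of all tested compounds plus 3 SD, set per screening campaign, cut at about 24% in these data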;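 note: plate controls were DMSO alone for no effect and ferristatin control at 100 nM for full effect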
CSN deneddyl inh: inhibitors of CSN-mediated cullin deneddylation, primary screen, biochemical, fluorescence polarization, uHTS; COP9 signalosome complex subunit 5 (Homo sapiens), Q92905; Purified CSN, SCF-Nedd8-OG deneddylation; inhibition, % at 12.5 µM; 360,000 compounds, 0.38% hits; AID 651999, 2013;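 active = pattern-corrected inhibition above about 35%, with an unprinted fluorescence ratio check between 0.5 and 1.5, limit read from the data, passing the limit was not always enough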;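 note: 0% = enzyme with substrate and 100% = substrate without enzyme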
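Material: human Csn5 produced in HEK293T cells; Input: enzyme 0.24 nM; Reagent: SCFSkp2-Nedd8OG substrate at 10 nM final; Dosing: 12.5 µM compound; Incubation: 90 min reaction at room temperature; Detection: fluorescence polarization of the substrate; Evaluation: % inhibition of substrate cleavage by Csn5; Control set: substrate-only high control, full reaction low control.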
Rpn11 inh: Rpn11 (PSMD14) deubiquitinase inhibitors, primary screen, biochemical, fluorescence polarization, uHTS | 360,000 compounds, 0.59% hits | human 26S proteasome, Ub4-pepOG fluorescence polarization; 20S core pre-blocked with epoxomicin | 26S proteasome non-ATPase regulatory subunit 14 (Homo sapiens), O00487 | calls only at 20 µM;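 active = inhibition at 20 µM, scaled to each plate's controls, above about 33%, limit read from the data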
HNF4A DNA FP: change in binding of human HNF4A to DNA, primary screen, biochemical, fluorescence polarization, FITC-DNA. 1 h. Hepatocyte nuclear factor 4-alpha (Homo sapiens), P41235. AID 1224865, 2016. 360,000 compounds, 0.3% hits. activity change, % at 10 µM; in the data active = activity change above about 30%, passing the limit was not always enough
Target sequence (P41235 whole entry, looked up): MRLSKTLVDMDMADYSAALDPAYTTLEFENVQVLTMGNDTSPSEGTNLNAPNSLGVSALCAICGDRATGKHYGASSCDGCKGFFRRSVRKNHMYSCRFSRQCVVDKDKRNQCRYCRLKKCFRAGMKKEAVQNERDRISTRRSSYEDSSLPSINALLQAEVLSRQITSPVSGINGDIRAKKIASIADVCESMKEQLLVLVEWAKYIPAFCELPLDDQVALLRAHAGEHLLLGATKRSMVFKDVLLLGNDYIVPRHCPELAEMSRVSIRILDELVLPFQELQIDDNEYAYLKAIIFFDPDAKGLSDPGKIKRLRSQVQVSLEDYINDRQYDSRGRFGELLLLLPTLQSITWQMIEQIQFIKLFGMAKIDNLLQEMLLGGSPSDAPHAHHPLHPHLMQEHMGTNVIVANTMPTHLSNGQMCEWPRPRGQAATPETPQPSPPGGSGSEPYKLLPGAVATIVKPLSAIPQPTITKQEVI
Rpn11 confirm: Rpn11 (PSMD14) deubiquitinase inhibitors, confirmation, biochemical, fluorescence polarization, single concentration; inhibition, % at 20 µM; 1,900 compounds, 29% hits; shares compounds with Rpn11 inh; purified human 26S proteasome, Ub4-pepOG fluorescence polarization; proteasome pretreated with epoxomicin
MMP-2 counter: MMP-2 enzyme inhibition, confirmation, counter-screen for RPN11 inhibitor project, biochemical, fluorescence, single concentration; 1,900 compounds, 4% hits; recombinant MMP-2, FRET peptide cleavage fluorescence; shares compounds with Rpn11 inh; inhibition, % at 20 µM; AID 602330, 2012;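 note: human MMP-2 activated beforehand with APMA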
Thrombin inh: bovine thrombin protease inhibition, confirmation, counter-screen for Rpn11 inhibitor project, biochemical, fluorescence polarization, single concentration; shares compounds with Rpn11 inh; bovine thrombin cleavage of Ub4-pepOG; 1,900 compounds, 13% hits; inhibition, % at 20 µM;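 active = mean inhibition at least 40% at 20 µM, or signal 3 deviations below plate average, so some actives read negative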;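 note: plate controls were thrombin with DMSO for no effect and buffer wells lacking thrombin for full effect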
Active calls of the source: *; i = inactive; . = no result given; + = active, no number. Cut-off read from the data, not from the text of the source, unless noted: active = inhibition above about 40%; inactive = the rest.

SMILES	TPT1 inh	CSN deneddyl inh	Rpn11 inh	HNF4A DNA FP	Rpn11 confirm	MMP-2 counter	Thrombin inh
CCCCc1ccc(-c2csc(/C(C#N)=C\c3ccc(C)o3)n2)cc1	4	38*	+	45*	12	-5	6
CCOc1ccc(N2C(=O)CSC2=S)cc1	2	0	i	2	.	.	.
COC(=O)CN1C(=O)[C@H]2[C@@H](/C=C/c3ccccc3)N3C(=O)CN(Cc4ccccc4)C(=O)[C@@]3(C)[C@H]2C1=O	0	-4	i	4	.	.	.
CC1CCN(C(=O)CN(c2ccc3c(c2)OCCO3)S(=O)(=O)c2ccccc2)CC1	3	-2	i	3	.	.	.
CN(C)c1ccc(CNC(=O)C2Cc3c(-c4cccc(C(N)=O)c4)ccnc3O2)cc1 (centres undefined)	.	-4	i	-2	.	.	.
C=CC[C@H](CC(=O)N(CCO)Cc1ccccc1)C(=O)N[C@@H](COC(=O)[C@@H](CC=C)Cc1ccc(F)cc1)Cc1c[nH]c2ccccc12	.	1	i	3	.	.	.
COC(=O)C1=C(C)NC(=O)/C1=C\c1cc(C)n(-c2ccccc2C)c1C	-9	-6	i	1	.	.	.
Cn1c(=O)c2cc(S(=O)(=O)NC(C(=O)Nc3cccc(F)c3)c3ccccc3)ccc2n(C)c1=O (centres undefined)	0	-2	+	-3	72*	-32	-16
O=C(Nc1ccc2c(c1)CCC2)c1cc(S(=O)(=O)N2CCN(c3ccccc3)CC2)ccc1Cl	22	6	+	22	41*	14	-50
Cc1nc(N2CCCCC2)nc(N2CCCCC2)c1C=O	11	1	+	10	25	-61	-4
Cc1cc(C)c(C(=O)/C=C/c2cccs2)c(=O)[nH]1	-2	2	+	-1	1	-7	8
Cc1csc(NC(=O)CSc2nc3sc(C)c(C)c3c(=O)[nH]2)n1	12	20	+	21	44*	-5	29
NS(=O)(=O)c1ccc(-c2ccc(C=C3C(=O)c4ccccc4C3=O)o2)cc1	6	-3	i	2	.	.	.
COc1ccc2[nH]c3c(=O)n(/N=C/c4ccc(OC)c(CN5CCCC5)c4)c(C)nc3c2c1	3	63*	+	7	90*	-54	-4
Cn1cc(/C=C2/SC(=O)N(CC(=O)Nc3ccc4c(c3)OCO4)C2=O)c2ccccc21	2	10	i	8	.	.	.
CCc1ccc(C(=O)NNc2ccc(Cl)cc2)cc1	-2	-2	+	-35	-4	-22	-9
Cc1ccc(NC(=O)COC(=O)c2ccc[n+]([O-])c2)c(Br)c1	.	-2	i	7	.	.	.
CC(/C=C1\SC(=S)N(NC(=O)c2cccc(O)c2)C1=O)=C\c1ccccc1	1	-1	i	-1	.	.	.
CCOc1ccc(C(=O)Nc2cccc(-c3nc4cccnc4o3)c2)cc1Cl	3	-7	+	2	19	-24	3
COc1ccc(CCNC(=O)c2nnn(CC(=O)Nc3ccc(C)cc3C)c2N)cc1OC	1	34	i	-1	.	.	.
O=C1C(=O)N(C2CCS(=O)(=O)C2)C(c2cccc(O)c2)/C1=C(/O)c1ccc(Cl)cc1 (centres undefined)	-2	-3	i	-2	.	.	.
O=c1c2ccccc2c(C=NCc2ccccn2)c(O)n1-c1ccccc1	-1	9	+	8	35	-38	6
FC(F)(F)c1ccccc1Cc1c(-c2cccc(Br)c2)nc2c3ccccc3ccn12	.	6	+	16	10	-2	11
O=C(c1cccn2c(=O)c3ccccc3nc12)N1CCN(Cc2ccc3c(c2)OCO3)CC1	-1	-1	i	10	.	.	.
